Test results as given in ChEMBL document CHEMBL1146509, “Periconicins, two new fusicoccane diterpenes produced by an endophytic fungus Periconia sp. with antibacterial activity” (2004).
In brackets after ≈: the same amount, converted by molar mass.

Assays:
Bacillus subtilis = assay: Antibacterial activity against Bacillus subtilis ATCC 6633 after 24 hrs by twofold microtiter broth dilution method; assay type: functional
In short: (§1)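 Two-fold serial dilutions in DMSO added to standard methods (SM) broth in 96-well plates, final 0.5% DMSO; wells inoculated from overnight culture at 10^5 CFU/mL; incubated 37 °C for 24 h; MIC taken as lowest concentration with no visible growth. Strains from ATCC or Institute for Fermentation, Osaka stock collections.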

Staphylococcus aureus = assay: Antibacterial activity against Staphylococcus aureus ATCC 6538p after 24 hrs by twofold microtiter broth dilution method; assay type: functional; in short: as §1
[1] = test system: Staphylococcus epidermidis; assay: Antibacterial activity against Staphylococcus epidermidis ATCC 12228 after 24 hrs by twofold microtiter broth dilution method; assay type: functional; in short: as §1
Micrococcus luteus = assay: Antibacterial activity against Micrococcus luteus IFO 12708 after 24 hrs by twofold microtiter broth dilution method; assay type: functional; in short: as §1
Klebsiella pneumoniae = assay: Antibacterial activity against Klebsiella pneumoniae IFO 13541 after 24 hrs by twofold microtiter broth dilution method; assay type: functional; in short: as §1
Proteus vulgaris = assay: Antibacterial activity against Proteus vulgaris ATCC 3851 after 24 hrs by twofold microtiter broth dilution method; assay type: functional; in short: as §1
Salmonella typhimurium = assay: Antibacterial activity against Salmonella typhimurium ATCC 14028 after 24 hrs by twofold microtiter broth dilution method; assay type: functional, Salmonella enterica subsp. enterica serovar Typhimurium; in short: as §1
Escherichia coli = assay: Antibacterial activity against Escherichia coli ATCC 25922 after 24 hrs by twofold microtiter broth dilution method; assay type: functional; in short: as §1
[2] = Salmonella enterica, ATCC 14028, 24 h

Row | Molecule | MIC (Bacillus subtilis; ATCC 6633, 24 h) [µg/mL] | MIC (Staphylococcus aureus) [µg/mL] | MIC ([1]; ATCC 12228, 24 h) [µg/mL] | MIC (Micrococcus luteus; IFO 12708, 24 h) [µg/mL] | MIC (Klebsiella pneumoniae; IFO 13541, 24 h) [µg/mL] | MIC (Proteus vulgaris; ATCC 3851, 24 h) [µg/mL] | MIC (Salmonella typhimurium; [2]) [µg/mL] | MIC (Escherichia coli; ATCC 25922, 24 h) [µg/mL] | MIC (Bacillus subtilis) [µg/mL] | MIC [1] [µg/mL] | MIC (Micrococcus luteus) [µg/mL] | MIC (Klebsiella pneumoniae) [µg/mL] | MIC (Proteus vulgaris) [µg/mL] | MIC (Salmonella typhimurium; Salmonella enterica subsp. enterica serovar Typhimurium) [µg/mL] | MIC (Escherichia coli) [µg/mL]
1 | CC(CO)C1=C2C/C=C(/C=O)[C@@H]3C(=O)[C@@H](O)[C@@H](C)[C@H]3C[C@]2(C)CC1 (some centres undefined) [PERICONICIN B] | 25 (≈ 75.2 µM) | 50 (≈ 150 µM) | 100 (≈ 301 µM) | > 100 | 25 (≈ 75.2 µM) | 50 (≈ 150 µM) | 50 (≈ 150 µM) | > 100 | – | – | – | – | – | – | –
2 | CC(C)C1=C2C/C=C(/C=O)[C@@H]3C(=O)[C@@H](O)[C@@H](C)[C@H]3C[C@]2(C)CC1 [PERICONICIN A] | 3.12 (≈ 9.86 µM) | 12.5 (≈ 39.5 µM) | 12.5 (≈ 39.5 µM) | 25 (≈ 79 µM) | 3.12 (≈ 9.86 µM) | 6.25 (≈ 19.8 µM) | 6.25 (≈ 19.8 µM) | 100 (≈ 316 µM) | – | – | – | – | – | – | –
3 | GENTAMICIN | – | 3.12 | – | – | – | – | – | – | 3.12 | 3.12 | 6.25 | 12.5 | 6.25 | 3.12 | 1.56
